Most compounds without a hit are left out; they make up all but 1.2% or so of the library.
Yeast superoxide = reduction of superoxide in aged yeast, primary screen, HTS; actives 0.18% (n = 330,000); S. cerevisiae aged cells, superoxide DHE fluorescence; stronger effect = lower value; AID 2690, 2010; superoxide response (% of plate mean), % at 10 µM;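 active means superoxide response under a set limit, about three screen SD below normal, cut at about 65% in these data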;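 further: yeast aged for seven days with compound at 30 °C before DHE staining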
LANA-H2A inh = blockers of LANA interaction with H2A/H2B – biochemical, FP readout, HTS, primary screen. Protein LANA1 (Human herpesvirus 8 type P (isolate GK18)), Q9QR71. cell-free LANA-H2A/H2B peptide, fluorescence polarization. inhibition, % (test concentration not listed). actives 0.6% (n = 320,000); in the data active means inhibition mostly above about 10%, no sharp cut-off; inactive means mostly below about 6.7%
Target sequence (Q9QR71 whole entry, looked up): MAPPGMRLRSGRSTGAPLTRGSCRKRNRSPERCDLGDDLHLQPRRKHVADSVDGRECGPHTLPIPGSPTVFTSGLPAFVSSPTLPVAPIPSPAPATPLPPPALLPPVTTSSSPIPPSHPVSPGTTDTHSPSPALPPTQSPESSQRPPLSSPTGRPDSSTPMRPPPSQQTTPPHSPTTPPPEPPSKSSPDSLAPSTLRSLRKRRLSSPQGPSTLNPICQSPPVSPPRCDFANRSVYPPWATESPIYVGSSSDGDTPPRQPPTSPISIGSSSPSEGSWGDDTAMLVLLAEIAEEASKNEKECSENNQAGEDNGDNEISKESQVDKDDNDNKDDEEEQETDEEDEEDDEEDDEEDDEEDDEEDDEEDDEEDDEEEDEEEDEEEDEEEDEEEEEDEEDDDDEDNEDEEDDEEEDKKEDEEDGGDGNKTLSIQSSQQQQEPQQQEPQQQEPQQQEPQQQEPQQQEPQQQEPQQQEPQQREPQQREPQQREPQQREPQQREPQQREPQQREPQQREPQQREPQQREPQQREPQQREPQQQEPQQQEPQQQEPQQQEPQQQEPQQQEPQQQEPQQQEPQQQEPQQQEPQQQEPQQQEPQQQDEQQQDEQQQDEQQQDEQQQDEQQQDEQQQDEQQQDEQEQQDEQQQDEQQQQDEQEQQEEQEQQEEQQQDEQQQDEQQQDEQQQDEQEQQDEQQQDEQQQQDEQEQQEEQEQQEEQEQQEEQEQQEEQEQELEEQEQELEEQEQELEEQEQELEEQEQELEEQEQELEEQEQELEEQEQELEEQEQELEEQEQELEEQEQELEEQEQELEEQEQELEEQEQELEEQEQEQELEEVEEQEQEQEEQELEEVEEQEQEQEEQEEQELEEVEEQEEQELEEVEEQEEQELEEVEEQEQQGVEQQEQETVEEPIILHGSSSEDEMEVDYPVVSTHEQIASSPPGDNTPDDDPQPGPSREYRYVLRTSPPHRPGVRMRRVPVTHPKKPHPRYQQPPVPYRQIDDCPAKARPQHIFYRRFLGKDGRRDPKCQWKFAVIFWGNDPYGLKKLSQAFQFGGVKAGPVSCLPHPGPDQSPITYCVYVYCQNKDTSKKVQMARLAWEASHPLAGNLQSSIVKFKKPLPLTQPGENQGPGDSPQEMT
ASAP1 GAP inh = inhibitors of human ASAP1 ArfGAP activity, primary screen, biochemical, fluorescence polarization; actives 0.19% (n = 360,000); ASAP1-stimulated ARF1 GTP hydrolysis, GDP FP detection; Arf-GAP with SH3 domain, ANK repeat and PH domain-containing protein 1 (Homo sapiens), …; inhibition, % at 16.5 µM; in the data active means inhibition above about 25%
proCasp3 act = activators of human procaspase-3 D3A mutant, primary screen, biochemical, absorbance, PC-3 D3A mutant, single concentration | AID 463141, 2010 | activation, % at 8.5 µM | actives 0.11% (n = 330,000) | Caspase-3 (Homo sapiens), P42574 | recombinant procaspase-3 D3A, Ac-DEVD-pNA absorbance 405 nm;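 active means activation above the mean of all tested compounds plus 3 SD, cut at about 21% in these data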
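Assay system: Procaspase-3 D3A mutant, all three cleavage aspartates alanine. Buffer or medium: Zinc-free HEPES saline buffer with Triton X-100. Times: 1 h compound preincubation, 2 h substrate hydrolysis at 25 °C. Measured by: 405 nm absorbance of p-nitroaniline, reads at 0 and 120 min. Read-out basis: percent activation relative to control range. Replicates: singlicate.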
proCasp7 act = procaspase-7 activators, primary screen, counter-screen for procaspase-3 activator project, biochemical, absorbance, HTS, human. actives 0.093% (n = 330,000). Caspase-7 (Homo sapiens), P55210. recombinant procaspase-7, Ac-DEVD-pNA absorbance 405 nm; D23A/D198A/D206A triple mutant, cannot self-cleave; scale: DMSO 0, 5 µM enzyme 100. AID 463210, 2010. activation, % at 8.5 µM;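 active means percent activation above the screen-wide mean plus 3 SD, cut at about 25% in these data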
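Test system: Procaspase-7 triple mutant (PC-7 D3A). Also added: Ac-DEVD-pNA substrate, 400 µM as added. Schedule: 1 h enzyme–compound preincubation and 2 h substrate reaction, both 25 °C. Signal: p-Nitroaniline absorbance at 405 nm, read at 0 and 120 min. Control set: low DMSO alone, high DMSO plus 5 µM PC-7.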
ARFGAP1 inh = inhibitors of rat ARFGAP1 GAP activity, primary screen, biochemical, fluorescence polarization, GDP tracer | ADP-ribosylation factor GTPase-activating protein 1 (Rattus norvegicus), Q62848 | Arfgap1-stimulated ARF1 GTP hydrolysis, GDP FP detection | inhibition, % at 16.5 µM | actives 0.26% (n = 360,000) | AID 651572, 2012;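 active means inhibition above a per-plate limit, mean inhibition of low control wells plus 3 SD, cut at about 25% in these data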
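material = rat Arfgap1 catalytic domain, aa 1-136 | also added = human ARF1(Δ1-17)-GTP substrate | compound dosing = one concentration, 16.5 µM, DMSO 1.26% | times = GTP hydrolysis reaction 2 h at 25 °C | measured by = FP, GDP Alexa 633 tracer displaced from anti-GDP antibody, 620/688 nm | evaluation = percent inhibition of Arfgap1-stimulated GTP hydrolysis | replication = single well per compound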
ARFGAP1 inh conf = ARFGAP1 inhibitor hit confirmation, biochemical, fluorescence polarization, triplicate; shares compounds with ARFGAP1 inh; ARFGAP1-stimulated ARF1 GTP hydrolysis, GDP tracer FP; inhibition, % at 16.5 µM; actives 30% (n = 890); AID 651608, 2012;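 active means average inhibition over triplicates above the hit cutoff set in the earlier primary screen, cut at about 25% in these data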
Hits are given with their value.

Results for CCOC(=O)c1cc2c(=Cc3ccc(N(C)C)cc3)c3ccccc3n2[n+]1C ?
ASAP1 GAP inh: inactive; ARFGAP1 inh: 29; ARFGAP1 inh conf: inactive

Results for O=C(CSc1nc(=O)n2ccccc2n1)N1CCC(Cc2ccccc2)CC1 ?
Yeast superoxide: inactive; LANA-H2A inh: inactive; ASAP1 GAP inh: inactive; proCasp3 act: inactive; proCasp7 act: inactive; ARFGAP1 inh: inactive

What do the screens show for `COC(=O)c1c(C)nc2ccccc2c1C(=O)O`?
Yeast superoxide: inactive; LANA-H2A inh: inactive; ASAP1 GAP inh: inactive; proCasp3 act: inactive; proCasp7 act: inactive; ARFGAP1 inh: inactive

How did CC(=O)n1cc(/C=N/NC(=O)c2ccc(Cl)cc2)c2ccccc21 do in these assays?
Yeast superoxide: inactive; LANA-H2A inh: inactive; ASAP1 GAP inh: inactive; proCasp3 act: inactive; proCasp7 act: inactive; ARFGAP1 inh: 27; ARFGAP1 inh conf: inactive

What do the screens show for `O/N=C\c1ccc2noc(-c3ccc(Cl)cc3)c2c1`?
Yeast superoxide: inactive; LANA-H2A inh: inactive; ASAP1 GAP inh: inactive; proCasp3 act: inactive; proCasp7 act: inactive; ARFGAP1 inh: 24.9; ARFGAP1 inh conf: 28.8

What do the screens show for `CC(=O)Nc1ccc(Nc2nnc(-c3ccc(C)c(S(=O)(=O)NCCO)c3)c3ccccc23)cc1`?
Yeast superoxide: inactive; LANA-H2A inh: inactive; ASAP1 GAP inh: inactive; ARFGAP1 inh: inactive

Results for CCN(CC)CCNC(=O)c1ccc(NC(=O)c2cn(-c3ccc(F)cc3)nc2-c2cccc(OC)c2)cc1 ?
Yeast superoxide: inactive; LANA-H2A inh: inactive; ASAP1 GAP inh: inactive; proCasp3 act: inactive; proCasp7 act: inactive; ARFGAP1 inh: inactive

How did CC(C)CCOCC(=O)Nc1cccc(C(=O)O)c1 do in these assays?
Yeast superoxide: inactive; LANA-H2A inh: inactive; ASAP1 GAP inh: inactive; proCasp3 act: inactive; proCasp7 act: inactive; ARFGAP1 inh: inactive

Results for COc1ccc(NC(=O)c2ccc3c(c2)C(=O)N(Cc2ccncc2)C3=O)cc1S(N)(=O)=O ?
Yeast superoxide: inactive; LANA-H2A inh: inactive; ASAP1 GAP inh: inactive; proCasp3 act: inactive; proCasp7 act: inactive; ARFGAP1 inh: 35; ARFGAP1 inh conf: inactive

How did O=C(OCc1cn([C@@H]2CN(Cc3cccs3)[C@@H](c3ccc(Cl)cc3)C[C@H]2O)nn1)c1ccccc1 do in these assays?
ASAP1 GAP inh: inactive; ARFGAP1 inh: inactive

Results for Cc1noc(C)c1NC(=O)N(C)C[C@H]1OCc2cn(nn2)CCCC(=O)N([C@H](C)CO)C[C@@H]1C ?
ASAP1 GAP inh: inactive; ARFGAP1 inh: inactive

What do the screens show for `Cc1ccc2[nH]c3c(=O)n(CC(=O)Nc4ccccc4N4CCN(C)CC4)ncc3c2c1`?
Yeast superoxide: inactive; LANA-H2A inh: inactive; ASAP1 GAP inh: inactive; proCasp3 act: inactive; proCasp7 act: inactive; ARFGAP1 inh: 24.8; ARFGAP1 inh conf: 48.2

Results for COc1cccc2c1SCc1ccccc1C2CC(N)=O (stereo not drawn) ?
Yeast superoxide: inactive; LANA-H2A inh: inactive; ASAP1 GAP inh: inactive; proCasp3 act: inactive; proCasp7 act: inactive; ARFGAP1 inh: 31; ARFGAP1 inh conf: inactive

How did N#Cc1cc2c([nH]c1=S)CCCC2 do in these assays?
Yeast superoxide: inactive; LANA-H2A inh: inactive; ASAP1 GAP inh: inactive; proCasp3 act: inactive; proCasp7 act: inactive; ARFGAP1 inh: inactive

Results for CCCCCCCNC(=O)C1(CC2CC(c3cccc(Br)c3)=NO2)CCN(C(=O)OC(C)(C)C)CC1 (stereo not drawn) ?
Yeast superoxide: inactive; LANA-H2A inh: inactive; ASAP1 GAP inh: inactive; proCasp3 act: inactive; proCasp7 act: inactive; ARFGAP1 inh: 36; ARFGAP1 inh conf: inactive

Results for CCOc1ccc2ccccc2c1CNc1nnnn1CC ?
Yeast superoxide: inactive; LANA-H2A inh: inactive; ASAP1 GAP inh: inactive; proCasp3 act: inactive; proCasp7 act: inactive; ARFGAP1 inh: inactive

What do the screens show for `NC(=O)/C(=C\c1cccnc1)NC(=O)c1ccccc1`?
Yeast superoxide: inactive; LANA-H2A inh: inactive; ASAP1 GAP inh: inactive; proCasp3 act: inactive; proCasp7 act: inactive; ARFGAP1 inh: inactive

How did COc1cc2c(=O)[nH]c3cc([N+](=O)[O-])ccc3c2cc1[N+](=O)[O-] do in these assays?
ASAP1 GAP inh: inactive; ARFGAP1 inh: inactive

How did COC(=O)c1nnn(CC(=O)Nc2cc(Cl)ccc2C)c1C(=O)OC do in these assays?
Yeast superoxide: inactive; LANA-H2A inh: inactive; ASAP1 GAP inh: inactive; proCasp3 act: inactive; proCasp7 act: inactive; ARFGAP1 inh: inactive

What do the screens show for `Cc1cc2c(=Cc3ccc(N(C)C)cc3)c3ccccc3n2[n+]1C`?
ASAP1 GAP inh: inactive; ARFGAP1 inh: inactive

Results for C=CCn1c2ccccc2c2nnc(SCCCn3c(=O)[nH]c4ccccc43)nc21 ?
ASAP1 GAP inh: inactive; ARFGAP1 inh: 40; ARFGAP1 inh conf: inactive

What do the screens show for `CCN(CC)CCNC(=O)c1ccc(NC(=O)c2cc(-c3ccco3)nc3ccccc23)cc1`?
Yeast superoxide: inactive; LANA-H2A inh: inactive; ASAP1 GAP inh: inactive; proCasp3 act: inactive; proCasp7 act: inactive; ARFGAP1 inh: 26; ARFGAP1 inh conf: inactive

Results for N#CCCn1cc(/C=N/NC(N)=S)c(-c2ccc(-c3ccccc3)cc2)n1 ?
Yeast superoxide: inactive; LANA-H2A inh: inactive; ASAP1 GAP inh: inactive; proCasp3 act: inactive; proCasp7 act: inactive; ARFGAP1 inh: 27; ARFGAP1 inh conf: 26

What do the screens show for `O=C(/C=C/c1ccco1)Nc1ccc(N2CCCC2)cc1`?
Yeast superoxide: inactive; LANA-H2A inh: inactive; ASAP1 GAP inh: inactive; proCasp3 act: inactive; proCasp7 act: inactive; ARFGAP1 inh: 26.4; ARFGAP1 inh conf: inactive

How did CCCCN1CCC(COC(=O)c2cc(Cl)c(N)c3c2OCCO3)CC1 do in these assays?
Yeast superoxide: inactive; LANA-H2A inh: inactive; ASAP1 GAP inh: inactive; proCasp3 act: inactive; proCasp7 act: inactive; ARFGAP1 inh: inactive

What do the screens show for `NC(=O)c1ccc(N2CCCCCC2)c([N+](=O)[O-])c1`?
Yeast superoxide: inactive; LANA-H2A inh: inactive; ASAP1 GAP inh: inactive; proCasp3 act: inactive; proCasp7 act: inactive; ARFGAP1 inh: inactive

Bioassay records from PubChem BioAssay.
